# Screening results (PubChem BioAssay)
# This is a sample that favours compounds with a hit; in the whole collection about 2.3% have one here.
# SR-BI DiI-HDL act – activators of SR-BI mediated DiI-HDL uptake, primary screen, ldlA[mSR-BI] CHO cells, DiI fluorescence | activation, % at 12.5 µM | 320,000 tested, 0.096% active | 3 h; 100 = double the neutral-control signal | AID 504775, 2011;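 active = mean replicate activation of at least 60% and every replicate at or above 60%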;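 also: 0% = median plate neutral-control signal and 100% = twice that signal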
#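 system = CHO ldlA[mSR-BI] cells, LDL receptor-null, SR-BI overexpressing | medium = Ham's F12 with 0.5% BSA, HEPES 25 mM, pH 7.4 | probe or stimulus = DiI-HDL 10 µg/mL | compound dosing = single-point compound dose | incubation = compound exposure 3 h, 37 °C | technique = DiI fluorescence, bottom read | read-out = cell-associated DiI fluorescence as measure of HDL uptake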
# CAL PDZ FP-1 – CAL PDZ peptide-binding inhibitors, primary screen, biochemical, fluorescence polarization, Cer-tagged CAL PDZ, HTS. Golgi-associated PDZ and coiled-coil motif-containing protein (Homo sapiens), Q9HD26. purified CAL PDZ, TMR-peptide fluorescence polarization, 1 h. inhibition, % at 20 µM. 330,000 tested, 0.02% active;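 active = highest replicate inhibition of at least 40%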;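 also: plate controls were DMSO neutral control wells for no effect and unlabeled competitor peptide control wells for full effect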
#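 System: purified tagged CAL PDZ domain construct (CerCALP). Schedule: 1 h incubation at room temperature before polarization reading. Medium: 25 mM sodium phosphate pH 7.4, 150 mM NaCl, TCEP, IgG, Thesit. Read-out: percent inhibition from loss of millipolarization. Measured by: FP readout, S and P plane fluorescence. Probe or stimulus: fluorescent TMR peptide probe.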
# ATG4B inh – ATG4B protease inhibitors, primary screen, biochemical, fluorescence, uHTS | 340,000 tested, 0.51% active | ATG4B cleavage of LC3-PLA2, NBD-HPC fluorescence, 1 h | Cysteine protease ATG4B (Homo sapiens), Q9Y4P1 | inhibition, % at 8.33 µM; in the data active = inhibition above about 40%
# Target sequence (Q9Y4P1 whole entry, looked up): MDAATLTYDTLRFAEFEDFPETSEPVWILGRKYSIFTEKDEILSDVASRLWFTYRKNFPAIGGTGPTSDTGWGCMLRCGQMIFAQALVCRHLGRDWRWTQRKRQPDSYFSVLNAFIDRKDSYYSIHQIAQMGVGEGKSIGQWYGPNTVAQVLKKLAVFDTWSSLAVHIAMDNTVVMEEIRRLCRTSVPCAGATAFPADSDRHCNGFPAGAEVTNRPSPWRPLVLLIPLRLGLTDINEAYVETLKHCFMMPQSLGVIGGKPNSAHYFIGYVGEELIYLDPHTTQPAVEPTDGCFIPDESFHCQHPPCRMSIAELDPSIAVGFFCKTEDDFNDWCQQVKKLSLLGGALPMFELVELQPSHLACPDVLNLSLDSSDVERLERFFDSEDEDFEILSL
# CAL PDZ FP-2 – untagged CAL PDZ binding inhibitors, primary screen, biochemical, fluorescence polarization, HTS; purified CAL PDZ, TMR-peptide fluorescence polarization, 1 h; 300,000 tested, 0.92% active; inhibition, % at 24.9 µM; Golgi-associated PDZ and coiled-coil motif-containing protein (Homo sapiens), Q9HD26; AID 602252, 2012;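 active = mean inhibition of at least 30% with at least half of replicates also reaching 30%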;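 also: 0% = DMSO neutral control and 100% = excess unlabeled competitor peptide PRC23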
# SR-BI HDL uptake – inhibitors of SR-BI mediated HDL lipid uptake, primary screen, ldlA[mSR-BI] cells, fluorescence, single point. ldlA[mSR-BI] CHO cells, DiI-HDL uptake fluorescence, 3 h. inhibition, % at 12.5 µM. 320,000 tested, 0.96% active. Scavenger receptor class B member 1 (Mus musculus), Q61009. AID 488896, 2010;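 active = mean replicate inhibition of at least 70% and a set share of replicates each scoring 70 or more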;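 also: 0% = median of neutral control wells and 100% = median of positive control wells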
# The depositor's hits bear a star; . = no result shown.
SMILES,SR-BI DiI-HDL act,CAL PDZ FP-1,ATG4B inh,CAL PDZ FP-2,SR-BI HDL uptake
COc1ccc2oc(=O)c(-c3csc(Nc4ccc(O)cc4)n3)cc2c1,-84,-3,37,1,84*
COc1cc(C2NC(=O)NC(C)=C2C(=O)OC2CCCCC2)cc(Br)c1O (stereo not given),11,88*,-2,-4,-11
COc1ccc(Nc2nnc(-c3ccc(C)cc3)c3ccccc23)cc1C(=O)N1CCCCC1,-81,-2,7,-2,81*
CSc1nc2sc3c(c2c(=O)n1C)CCC3,10,-1,10,71*,-10
Cc1ccc(NC(=O)CN(C)C(=O)CSc2nnc(C(F)(F)F)n2C)cc1,7,-1,-1,5,-7
COc1ccc(/C=N/Nc2nc(-c3cccc(S(=O)(=O)N4CCCC4)c3)cs2)c(OC)c1,-83,0,-10,-10,83*
COc1cccc(C(=O)/C=C2\Sc3ccccc3N2C)c1,-83,-2,-6,-3,83*
CC(C)CC(=O)c1c[nH]c(C(=O)N2CCN(Cc3ccccc3)CC2)c1,20,-2,-12,80*,-20
O=C(N/N=C/c1ccccc1O)c1ccc2c(c1)OCO2,-81,.,0,-5,81*
COc1ccc(OC)c(-c2nn(-c3ccccc3)cc2C(=O)NCC(c2cccs2)N2CCOCC2)c1 (stereo not given),4,-2,-14,6,-4
Cc1nc2ccc(C(=O)Nc3cccc([N+](=O)[O-])c3)cc2s1,-74,-2,-1,-2,74*
COc1ccc2ccccc2c1/C=N/NC(=O)c1cccc(Br)c1,-60,-2,-12,0,60
COC(=O)CCCC(=O)N1CCC(CO)(CCc2ccccc2)CC1,11,.,18,-1,-11
Cc1cc(C)c(S(=O)(=O)N2CCOC2CNC(=O)C(=O)NCCc2c[nH]c3ccccc23)c(C)c1 (stereo not given),196*,-1,-13,.,-196
COc1ccc2c(c1)-c1nc(NC(=O)c3cccs3)sc1CC2,-79,0,28,-1,79*
O=C(Nc1cccc(-c2csc(Nc3ccccc3)n2)c1)c1ccccc1,-77,-2,12,2,77*
COCCNC(=O)C(=O)NCC1OCCN1S(=O)(=O)c1ccc(F)cc1 (stereo not given),14,0,-3,34*,-14
COc1ccc([N+](=O)[O-])cc1NC(=O)Cn1ccc(C(F)(F)F)n1,11,-1,-2,-5,-11
CC(C)Oc1ccccc1-c1cc(C(=O)N/N=C/c2cccnc2)c2ccccc2n1,-36,-4,-9,-4,36
Cc1nn(-c2ccccc2)c(N2CCCCC2)c1/C=N/NC(=O)c1ccncc1,-87,-2,-7,-1,87*
CCOC(=O)c1[nH]c2ccc(F)cc2c1NC(=O)c1cc(OC)c(OC)c(OC)c1,-71,0,-24,-4,71*
N/N=C(\c1ccccc1)c1cc(Br)ccc1N,-2,.,-2,47*,2
Cc1cc(C)cc(OCc2nnc(SCC(=O)N3CCN(c4ccccc4)CC3)o2)c1,-79,-3,-2,.,79*
COc1ccc(Br)cc1CN(C)C(C)C(=O)Nc1cc([N+](=O)[O-])ccc1OC (stereo not given),-39,-4,-1,-5,39
CN(C)S(=O)(=O)c1ccc(Cl)c(NC(=O)CN2CCc3ccccc3C2)c1,-44,-2,0,1,44
SMILES,SR-BI DiI-HDL act,CAL PDZ FP-1,ATG4B inh,CAL PDZ FP-2,SR-BI HDL uptake
CCOC(=O)c1cnc2cc(-c3ccc(Cl)cc3)nn2c1N,-86,-1,10,-3,86*
C/C(=N\Nc1ccc([N+](=O)[O-])cc1)c1cccc(N)c1,3,-1,-1,-2,-3
COc1ccc(C(=O)c2c(NC(C)=O)sc3c2CCN(C(=O)OC(C)(C)C)C3)cc1,3,-1,2,.,-3
COc1cccc(C2C(C#N)=C(N)OC3=C2C(=O)CC(c2ccco2)C3)c1OCc1ccc(F)cc1 (stereo not given),31,.,1,-3,-31
COc1ccc(Cn2c(-c3ccc(Br)cc3)c[n+]3ccccc23)cc1,2,-4,5,-2,-2
COc1ccccc1CNS(=O)(=O)CCNCCc1ccccc1,-2,0,-3,-2,2
COc1cc(OC)cc(C(=O)Nc2nc(CC(=O)NCc3ccccc3OC)cs2)c1,-70,-3,28,-5,70*
CCn1c2ccccc2c2cc(NC(=O)c3cccc([N+](=O)[O-])c3)ccc21,-80,0,-5,17,80*
O=[N+]([O-])c1cc(Cl)cc2c1nc(NCCO)c1ccccc12,1,-2,-20,-1,-1
C=C1[C@@H](O)[C@H](Cc2ccccc2)N(Cc2ccccc2Br)S1(=O)=O,30,0,0,2,-30
C=C1[C@@H](CCO)N(S(=O)(=O)C(C)(C)C)C[C@@H]1C,.,-1,11,-23,.
O=C(NN=C1CCCC1)c1ccc(Cl)cc1,6,-1,0,1,-6
CCc1ccc(NC(=S)Nn2cnnc2)cc1,-8,16,-6,63*,8
Cc1ccc(C)c(NC(=O)c2cc(C)nc3ccccc23)c1,-79,-1,-7,-50,79*
O=C(Cn1cncn1)N/N=C/c1cccc(Cl)c1,4,0,1,.,-4
COC(=O)C1CCN(C(=O)C2CCC(=O)N(CCc3cccc(F)c3)C2)CC1 (stereo not given),12,-2,2,0,-12
CCOC(=O)c1ccc(NC(=S)NCc2ccc(S(N)(=O)=O)cc2)cc1,11,-1,-9,.,-11
COc1ccc(CCNC(=O)c2ccc(CNS(=O)(=O)c3cc(C)ccc3C)cc2)cc1OC,-79,-1,-23,-1,79*
COc1ccc(-c2cc(C(F)(F)F)nc(SCC(=O)N3CCOCC3)n2)cc1OC,-52,-1,-6,.,52
COc1ccc(S(=O)(=O)NCc2cccnc2)cc1NC(=O)c1ccccc1C,-20,0,-1,.,20
